Results: ChEMBL document CHEMBL1152560, “Substituted 2-arylbenzothiazoles as kinase inhibitors: hit-to-lead optimization” (Bioorg Med Chem, 2009)

Assays:
[1] = biological target: Tyrosine-protein kinase BTK (Homo sapiens) (UniProt Q06187); assay: Residual activity of BTK at 0.1 uM by microplate scintillation counting
[2] = biological target: Dual specificity mitogen-activated protein kinase kinase 1 (Homo sapiens) (UniProt Q02750); assay: Residual activity of wild type MEK1 at 1 uM by microplate scintillation counting
[3] = biological target: Protein kinase C gamma type (Homo sapiens) (UniProt P05129); assay: Residual activity of PKCgamma at 1 uM by microplate scintillation counting
[4] = system: T1, Receptor-type tyrosine-protein kinase FLT3 (Homo sapiens), P36888 [D835Y]; assay: Residual activity of FLT3 D835Y mutant at 10 uM by microplate scintillation counting
T1 sequence (whole entry): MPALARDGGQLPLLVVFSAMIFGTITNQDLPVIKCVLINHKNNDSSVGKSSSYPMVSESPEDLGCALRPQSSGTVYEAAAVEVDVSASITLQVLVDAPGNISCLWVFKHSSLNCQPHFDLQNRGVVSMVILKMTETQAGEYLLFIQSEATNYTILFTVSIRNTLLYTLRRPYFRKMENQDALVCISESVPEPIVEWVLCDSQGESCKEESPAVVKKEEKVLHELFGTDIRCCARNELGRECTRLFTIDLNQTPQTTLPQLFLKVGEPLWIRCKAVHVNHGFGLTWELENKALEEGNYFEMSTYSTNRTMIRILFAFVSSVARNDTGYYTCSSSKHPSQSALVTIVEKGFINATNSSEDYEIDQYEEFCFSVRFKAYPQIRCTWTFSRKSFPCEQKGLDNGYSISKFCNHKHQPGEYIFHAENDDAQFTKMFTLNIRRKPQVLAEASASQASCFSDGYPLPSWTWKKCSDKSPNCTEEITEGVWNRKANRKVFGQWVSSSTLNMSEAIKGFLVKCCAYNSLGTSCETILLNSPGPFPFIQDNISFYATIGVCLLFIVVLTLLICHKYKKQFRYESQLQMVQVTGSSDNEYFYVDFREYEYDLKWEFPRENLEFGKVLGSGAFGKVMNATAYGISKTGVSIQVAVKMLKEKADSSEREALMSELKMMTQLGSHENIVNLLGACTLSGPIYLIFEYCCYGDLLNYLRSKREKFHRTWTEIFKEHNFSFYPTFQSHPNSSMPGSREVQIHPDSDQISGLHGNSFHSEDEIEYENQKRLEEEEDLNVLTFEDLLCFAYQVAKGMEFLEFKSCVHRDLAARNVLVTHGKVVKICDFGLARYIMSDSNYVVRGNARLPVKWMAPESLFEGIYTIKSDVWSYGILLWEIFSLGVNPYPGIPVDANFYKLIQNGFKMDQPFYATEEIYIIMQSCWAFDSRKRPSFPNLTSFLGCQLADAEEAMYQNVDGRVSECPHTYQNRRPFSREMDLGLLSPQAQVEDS

[5] = biological target: Misshapen-like kinase 1 (Homo sapiens) (UniProt Q8N4C8); assay: Residual activity of MINK1 at 0.1 uM by microplate scintillation counting
[6] = biological target: Death-associated protein kinase 2 (Homo sapiens) (UniProt Q9UIK4); assay: Residual activity of DAPK2 at 10 uM by microplate scintillation counting
Chain of Death-associated protein kinase 2 (Homo sapiens) (Q9UIK4 whole entry, looked up): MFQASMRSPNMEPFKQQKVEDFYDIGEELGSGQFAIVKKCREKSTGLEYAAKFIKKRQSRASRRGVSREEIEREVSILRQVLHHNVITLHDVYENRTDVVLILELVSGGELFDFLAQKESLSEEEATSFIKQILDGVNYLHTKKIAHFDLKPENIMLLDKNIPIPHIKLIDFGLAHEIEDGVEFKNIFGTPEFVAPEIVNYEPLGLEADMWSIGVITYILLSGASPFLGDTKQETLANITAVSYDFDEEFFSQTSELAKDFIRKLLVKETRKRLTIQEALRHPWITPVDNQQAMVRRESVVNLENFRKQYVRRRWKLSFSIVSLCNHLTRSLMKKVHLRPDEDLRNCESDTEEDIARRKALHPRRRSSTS

[7] = system: Mast/stem cell growth factor receptor Kit (Homo sapiens), P10721 [T670I]; assay: Residual activity of KIT T670I mutant at 0.1 uM by microplate scintillation counting
Chain of Mast/stem cell growth factor receptor Kit (Homo sapiens), P10721 [T670I] (P10721 whole entry T670I): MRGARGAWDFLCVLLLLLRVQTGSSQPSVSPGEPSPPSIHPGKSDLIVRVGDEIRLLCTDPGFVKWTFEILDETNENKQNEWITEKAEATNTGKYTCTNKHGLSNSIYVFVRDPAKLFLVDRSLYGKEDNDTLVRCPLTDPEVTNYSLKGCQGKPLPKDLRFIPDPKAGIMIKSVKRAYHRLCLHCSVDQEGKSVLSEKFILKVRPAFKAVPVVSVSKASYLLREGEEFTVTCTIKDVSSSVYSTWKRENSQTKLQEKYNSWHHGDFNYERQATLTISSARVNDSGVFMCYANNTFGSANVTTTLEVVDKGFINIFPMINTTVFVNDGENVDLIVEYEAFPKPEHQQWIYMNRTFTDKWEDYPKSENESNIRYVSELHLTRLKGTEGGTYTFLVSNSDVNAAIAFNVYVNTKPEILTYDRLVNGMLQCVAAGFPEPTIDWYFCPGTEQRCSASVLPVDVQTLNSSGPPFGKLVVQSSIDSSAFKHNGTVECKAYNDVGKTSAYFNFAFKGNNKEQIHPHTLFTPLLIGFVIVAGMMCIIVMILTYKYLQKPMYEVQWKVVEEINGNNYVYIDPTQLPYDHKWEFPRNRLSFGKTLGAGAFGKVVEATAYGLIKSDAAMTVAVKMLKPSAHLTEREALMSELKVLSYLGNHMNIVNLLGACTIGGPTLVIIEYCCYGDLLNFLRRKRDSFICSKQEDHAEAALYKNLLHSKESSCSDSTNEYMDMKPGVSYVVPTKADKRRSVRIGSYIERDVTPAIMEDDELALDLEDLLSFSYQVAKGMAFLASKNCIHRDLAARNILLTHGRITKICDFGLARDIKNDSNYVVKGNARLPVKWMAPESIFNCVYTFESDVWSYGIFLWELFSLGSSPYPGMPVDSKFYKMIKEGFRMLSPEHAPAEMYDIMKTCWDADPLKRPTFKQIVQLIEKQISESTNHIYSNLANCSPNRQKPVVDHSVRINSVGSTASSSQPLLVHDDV

[8] = biological target: Serine/threonine-protein kinase 24 (Homo sapiens) (UniProt Q9Y6E0); assay: Residual activity of MST3 at 1 uM by microplate scintillation counting
Chain of Serine/threonine-protein kinase 24 (Homo sapiens) (Q9Y6E0 whole entry, looked up): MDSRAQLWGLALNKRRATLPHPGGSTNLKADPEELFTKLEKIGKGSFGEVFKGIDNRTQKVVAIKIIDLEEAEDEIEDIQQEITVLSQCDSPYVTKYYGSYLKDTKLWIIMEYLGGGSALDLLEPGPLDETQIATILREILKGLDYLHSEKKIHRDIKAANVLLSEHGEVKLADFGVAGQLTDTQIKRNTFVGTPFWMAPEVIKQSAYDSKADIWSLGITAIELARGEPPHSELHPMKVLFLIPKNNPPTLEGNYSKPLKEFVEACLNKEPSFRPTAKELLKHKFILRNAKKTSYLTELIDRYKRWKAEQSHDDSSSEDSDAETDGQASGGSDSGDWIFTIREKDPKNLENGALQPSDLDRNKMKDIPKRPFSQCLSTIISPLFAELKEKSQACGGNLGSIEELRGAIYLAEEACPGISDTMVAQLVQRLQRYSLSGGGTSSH

[9] = Residual activity of PKA at 10 uM by microplate scintillation counting
[10] = system: Serine/threonine-protein kinase B-raf (Homo sapiens), P15056 [V600E]; assay: Residual activity of B-RAF V600E mutant at 10 uM by microplate scintillation counting
[11] = biological target: T2, Aurora kinase A (Homo sapiens, UniProt O14965); assay: Inhibition of Aurora-A by microplate scintillation counting
T2 sequence (O14965 whole entry): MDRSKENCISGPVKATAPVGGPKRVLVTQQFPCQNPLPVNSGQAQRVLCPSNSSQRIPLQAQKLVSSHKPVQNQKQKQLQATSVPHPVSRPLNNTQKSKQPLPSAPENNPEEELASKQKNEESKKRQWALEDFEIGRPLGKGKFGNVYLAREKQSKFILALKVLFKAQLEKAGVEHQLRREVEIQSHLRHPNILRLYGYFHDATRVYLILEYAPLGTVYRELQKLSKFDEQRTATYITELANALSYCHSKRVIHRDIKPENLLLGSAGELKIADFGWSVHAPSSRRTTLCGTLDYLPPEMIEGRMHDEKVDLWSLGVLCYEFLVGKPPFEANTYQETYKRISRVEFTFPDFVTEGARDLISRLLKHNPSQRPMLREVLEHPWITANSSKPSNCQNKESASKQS
Outline: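 Substrates: tetra(LRRWSLG) for Aurora A/B; poly(Ala,Glu,Lys,Tyr)6:2:5:1 for PDGFRβ; poly(Glu,Tyr)4:1 for TIE2 and VEGFR2. Stopped with 2% H3PO4.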

[12] = biological target: ALK tyrosine kinase receptor (Homo sapiens) (UniProt Q9UM73); assay: Residual activity of ALK at 10 uM by microplate scintillation counting
Chain of ALK tyrosine kinase receptor (Homo sapiens) (Q9UM73 19-1620 limits assumed): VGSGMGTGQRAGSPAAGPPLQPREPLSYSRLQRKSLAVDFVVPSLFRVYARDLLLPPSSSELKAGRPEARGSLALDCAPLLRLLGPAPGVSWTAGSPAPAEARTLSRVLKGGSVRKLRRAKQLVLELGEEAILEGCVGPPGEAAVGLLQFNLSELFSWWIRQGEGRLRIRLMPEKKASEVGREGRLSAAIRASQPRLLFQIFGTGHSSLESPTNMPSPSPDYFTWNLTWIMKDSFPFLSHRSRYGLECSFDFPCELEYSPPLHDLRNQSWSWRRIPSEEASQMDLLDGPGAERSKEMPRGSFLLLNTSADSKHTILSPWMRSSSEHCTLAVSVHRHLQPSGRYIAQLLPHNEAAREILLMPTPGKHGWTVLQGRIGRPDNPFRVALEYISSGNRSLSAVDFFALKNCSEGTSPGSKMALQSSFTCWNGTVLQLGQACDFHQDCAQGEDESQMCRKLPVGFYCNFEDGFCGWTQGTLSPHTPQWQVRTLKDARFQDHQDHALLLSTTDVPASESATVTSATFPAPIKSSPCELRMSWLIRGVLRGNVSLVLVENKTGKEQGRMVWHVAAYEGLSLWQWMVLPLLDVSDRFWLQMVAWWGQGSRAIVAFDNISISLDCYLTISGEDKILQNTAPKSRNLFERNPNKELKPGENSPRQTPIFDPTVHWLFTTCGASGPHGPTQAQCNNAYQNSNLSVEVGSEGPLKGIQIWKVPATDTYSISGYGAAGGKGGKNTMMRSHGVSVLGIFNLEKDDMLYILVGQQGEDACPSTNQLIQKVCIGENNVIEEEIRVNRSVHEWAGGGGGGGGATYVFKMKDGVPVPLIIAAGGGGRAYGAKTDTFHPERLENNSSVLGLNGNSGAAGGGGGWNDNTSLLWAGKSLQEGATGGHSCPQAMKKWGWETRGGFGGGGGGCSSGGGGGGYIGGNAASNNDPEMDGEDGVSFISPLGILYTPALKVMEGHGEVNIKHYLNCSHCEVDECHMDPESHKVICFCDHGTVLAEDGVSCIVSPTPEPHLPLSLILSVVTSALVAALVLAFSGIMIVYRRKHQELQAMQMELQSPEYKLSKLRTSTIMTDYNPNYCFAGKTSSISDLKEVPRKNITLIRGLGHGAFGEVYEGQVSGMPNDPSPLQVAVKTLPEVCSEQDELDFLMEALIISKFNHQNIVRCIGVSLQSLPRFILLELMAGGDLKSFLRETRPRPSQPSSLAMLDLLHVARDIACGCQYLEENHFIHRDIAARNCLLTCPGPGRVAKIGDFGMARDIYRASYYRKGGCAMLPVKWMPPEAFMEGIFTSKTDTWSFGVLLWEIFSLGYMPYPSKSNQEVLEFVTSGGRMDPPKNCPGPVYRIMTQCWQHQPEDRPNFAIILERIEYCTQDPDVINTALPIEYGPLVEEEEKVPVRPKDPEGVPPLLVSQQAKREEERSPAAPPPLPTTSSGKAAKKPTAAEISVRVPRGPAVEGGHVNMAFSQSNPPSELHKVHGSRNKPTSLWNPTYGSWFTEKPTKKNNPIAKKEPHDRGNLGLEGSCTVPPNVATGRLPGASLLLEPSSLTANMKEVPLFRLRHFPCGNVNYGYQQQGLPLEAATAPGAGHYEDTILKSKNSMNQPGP

[13] = biological target: Serine/threonine-protein kinase 24 (Homo sapiens) (UniProt Q9Y6E0); assay: Residual activity of MST3 at 10 uM by microplate scintillation counting
[14] = biological target: T3, Aurora kinase A (Homo sapiens) (UniProt O14965); assay: Residual activity of Aurora-A at 10 uM by microplate scintillation counting
T3 sequence (whole entry): T2 sequence (O14965 whole entry)

[15] = biological target: T4, Aurora kinase C (Homo sapiens) (UniProt Q9UQB9); assay: Residual activity of Aurora-C at 0.1 uM by microplate scintillation counting
T4 sequence (whole entry): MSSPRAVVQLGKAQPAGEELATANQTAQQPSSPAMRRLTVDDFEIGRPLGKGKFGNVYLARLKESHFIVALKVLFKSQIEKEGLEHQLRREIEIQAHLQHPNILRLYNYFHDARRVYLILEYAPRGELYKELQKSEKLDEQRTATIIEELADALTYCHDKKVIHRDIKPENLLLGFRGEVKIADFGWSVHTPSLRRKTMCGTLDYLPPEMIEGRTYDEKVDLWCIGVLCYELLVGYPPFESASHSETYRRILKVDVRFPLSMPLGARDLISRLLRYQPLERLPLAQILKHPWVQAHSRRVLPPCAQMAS

[16] = biological target: Serine/threonine-protein kinase PLK3 (Homo sapiens) (UniProt Q9H4B4); assay: Residual activity of PLK3 at 0.1 uM by microplate scintillation counting

Chain of Tyrosine-protein kinase BTK (Homo sapiens) (Q06187 whole entry): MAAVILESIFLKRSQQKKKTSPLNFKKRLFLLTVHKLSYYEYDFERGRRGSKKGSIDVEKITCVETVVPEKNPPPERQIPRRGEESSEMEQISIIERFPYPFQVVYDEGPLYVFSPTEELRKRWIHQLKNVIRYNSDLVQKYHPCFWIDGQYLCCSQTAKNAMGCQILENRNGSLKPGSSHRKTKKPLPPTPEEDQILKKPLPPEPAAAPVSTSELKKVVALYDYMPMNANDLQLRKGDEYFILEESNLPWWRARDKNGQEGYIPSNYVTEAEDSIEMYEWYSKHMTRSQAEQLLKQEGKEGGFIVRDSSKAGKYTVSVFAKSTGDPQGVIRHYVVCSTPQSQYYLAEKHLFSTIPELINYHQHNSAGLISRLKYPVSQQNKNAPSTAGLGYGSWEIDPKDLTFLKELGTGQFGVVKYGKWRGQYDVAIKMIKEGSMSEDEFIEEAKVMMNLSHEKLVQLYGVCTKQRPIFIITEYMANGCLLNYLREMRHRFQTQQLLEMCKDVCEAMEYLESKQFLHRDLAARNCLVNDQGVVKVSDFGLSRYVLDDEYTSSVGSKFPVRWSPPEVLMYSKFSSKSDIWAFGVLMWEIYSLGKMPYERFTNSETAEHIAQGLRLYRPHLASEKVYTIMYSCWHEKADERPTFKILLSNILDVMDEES

Work on `COc1cc2c(Oc3ccc(-c4nc5ccccc5s4)cc3F)ncnc2cc1OCCCN1CCN(C)CC1` yielded a residual activity [1] of 101%, a residual activity [2] of 52% and a residual activity [3] of 117%. The residual activity [4] was 18%, the residual activity [5] was 77% and the residual activity [6] was 16%. For the same compound, the residual activity [7] was 97%, the residual activity [8] was 122% and the residual activity [9] was 57%. The residual activity [10] was 81%, the IC50 [11] was 220 nM and the residual activity [12] was 180%. It also gave a residual activity [13] of 229%, a residual activity [14] of 4% and a residual activity [15] of 48%. For the same compound, the residual activity [16] was 87%.
Work on `COc1cc2c(Oc3ccc(-c4nc5ccccc5s4)cc3)ncnc2cc1OCCCN1CCCC1` yielded a residual activity [1] of 106%, a residual activity [2] of 59% and a residual activity [3] of 102%. It also gave a residual activity [4] of 48%, a residual activity [5] of 101% and a residual activity [6] of 20%. For the same compound, the residual activity [7] was 113%, the residual activity [8] was 113% and the residual activity [9] was 78%. For the same compound, the residual activity [10] was 58%, the IC50 [11] was 170 nM and the residual activity [12] was 414%. It also gave a residual activity [13] of 165%, a residual activity [14] of 4% and a residual activity [15] of 42%. For the same compound, the residual activity [16] was 87%.
`COc1cc2c(Oc3ccc(-c4nc5ccccc5s4)cc3)ncnc2cc1OCCCN1CCN(C)CC1` gave a residual activity [1] of 100%, a residual activity [2] of 53% and a residual activity [3] of 117%. The residual activity [4] was 19%, the residual activity [5] was 77% and the residual activity [6] was 15%. The residual activity [7] was 103%, the residual activity [8] was 118% and the residual activity [9] was 53%. The residual activity [10] was 57%, the IC50 [11] was 82 nM and the residual activity [12] was 329%. For the same compound, the residual activity [13] was 231%, the residual activity [14] was 5% and the residual activity [15] was 42%. The residual activity [16] was 88%.
